Assay [1] concerns Mycobacterium tuberculosis variant bovis BCG. Put plainly: Antimicrobial activity against Mycobacterium bovis BCG Pasteur after 11 days by broth microdilution method at pH 6.8. The assay is classed as functional. The settings on record: 264 h. The method in brief: (§1)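 Tubercle bacilli were diluted to 10^6 CFU/ml in supplemented 7H9 containing graded PZA or 5-Cl PZA, at pH 6.0 or neutral pH 6.8. Cultures were incubated 11 days at 37°C. The MIC is the lowest concentration blocking visible growth. Integrated amidase constructs were induced with 50 ng/ml anhydrotetracycline.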
In general terms: Dilution methods test growth across graded concentrations, often in twofold steps.

In assay [2] the test system is Mycolicibacterium smegmatis. Nature of the assay: Antimicrobial activity against Mycobacterium smegmatis mc27093 harboring Mycobacterium tuberculosis H37Ra attBL5:::Ptc::pzaA from Mycobacterium tuberculosis after 11 days by broth microdilution method at pH 6.8. The note with it: mc27093, 264 h. The assay is classed as functional. The method in brief:
as §1

Assay [3] concerns Mycolicibacterium smegmatis. Nature of the assay: Antimicrobial activity against Mycobacterium smegmatis mc27093 harboring Mycobacterium tuberculosis H37Ra attBL5:::Ptc::pzaA from Mycobacterium tuberculosis after 11 days by broth microdilution method at pH 6. The class given is functional. The note with it: mc27093, 264 h. The method in brief:
as §1

The target in assay [4] is T1, PYRAZINAMIDASE/NICOTINAMIDAS PNCA (PZase) (Mycobacterium bovis) (UniProt Q93SP7).
T1 sequence (whole entry): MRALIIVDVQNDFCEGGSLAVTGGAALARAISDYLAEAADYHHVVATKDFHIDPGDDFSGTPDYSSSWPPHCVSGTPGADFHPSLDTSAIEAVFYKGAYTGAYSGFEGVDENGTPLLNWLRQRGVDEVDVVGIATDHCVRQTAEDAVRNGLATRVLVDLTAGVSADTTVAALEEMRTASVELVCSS
Put plainly: Activity of pyrazinamidase in Mycobacterium bovis BCG Pasteur assessed as compound turnover per ml of microbial cells after 30 mins by calorimetric analysis. The settings on record: Mycobacterium tuberculosis variant bovis BCG. The method in brief:
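Whole-cell colorimetric amidase assay: log-phase cells were pelleted and resuspended in sterile water with 0.05% tyloxapol. Substrate (PZA or 5-Cl PZA) was added to 2 mM at 37°C with shaking and sampled at intervals. Clarified aliquots received ferrous ammonium sulfate (20 mM final), stood 30 min at 4°C, were re-spun, and were read at OD468. Extinction coefficients were 0.68 (PA) and 0.47 (5-Cl PA) per mM. Activity is nmol/min per ml of cells (OD600).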

In assay [5] the test system is Mycolicibacterium smegmatis. Put plainly: Antimicrobial activity against Mycobacterium smegmatis mc27092 harboring Mycobacterium tuberculosis H37Ra attBL5:::Ptc::pzaAMsmeg after 48 hrs by broth microdilution method at pH 6. The note with it: mc27092, 48 h. The class given is functional.
Assay [6] deals with Mycolicibacterium smegmatis. Put plainly: Antimicrobial activity against Mycobacterium smegmatis mc27092 harboring Mycobacterium tuberculosis H37Ra attBL5:::Ptc::pzaAMsmeg after 11 days by broth microdilution method at pH 6.8. The class given is functional. The note with it: mc27092, 264 h. The method in brief:
as §1

For assay [7], the system named is Mycobacterium tuberculosis variant bovis BCG. Nature of the assay: Antimicrobial activity against Mycobacterium bovis BCG Pasteur after 11 days by broth microdilution method at pH 6. The class given is functional. The note with it: 264 h. Summed up: as §1

This passage reports MIC and Activity results from ChEMBL document CHEMBL1687813 (Antimicrob Agents Chemother, 2010).

Converted amounts (≈) assume the structure as drawn.

For `NC(=O)c1cnc(Cl)cn1`, the MIC in assay [1] was 100 µg/mL (≈ 635 µM); in assay [2] it was 12.5 µg/mL (≈ 79.3 µM); in assay [3], 200 µg/mL (≈ 1270 µM); in assay [5], 25 µg/mL (≈ 159 µM); in assay [6] it was 12.5 µg/mL (≈ 79.3 µM); in assay [7], 25 µg/mL (≈ 159 µM). In assay [4], the Activity stood at 0.11 nmol/min.

Regarding `NC(=O)c1cnccn1` [PYRAZINAMIDE], the MIC in assay [1] was 25 µg/mL (≈ 203 µM); in assay [2], 12.5 µg/mL (≈ 102 µM); in assay [3] it was 12.5 µg/mL (≈ 102 µM); in assay [5] it was 62.5 µg/mL (≈ 508 µM); in assay [6] it was above 1000 µg/mL; in assay [7], 50 µg/mL (≈ 406 µM). Further, the Activity in assay [4] stood at 0.015 nmol/min.

One may read the MIC as the lowest concentration found to suppress growth. A higher MIC goes with a less susceptible organism.
